Source: ChEMBL document CHEMBL1806443, “Novel imidazo[4,5-b]pyridine and triaza-benzo[c]fluorene derivatives: synthesis, antiproliferative activity and DNA binding studies” (Eur J Med Chem, 2011)
The source made the active and inactive calls. No cut-off for these calls is given here.

Tests used:
SW-620 [1] = experiment: Cell cycle arrest in human SW620 cells assessed as accumulation at G1 phase at 1 uM after 24 hrs by propidium iodide staining based flow cytometeric analysis (reference value: 29.3 +/- 1.5%); type: functional
SW-620 [2] = experiment: Cell cycle arrest in human SW620 cells assessed as accumulation at subG1 phase at 5 uM after 48 hrs by propidium iodide staining based flow cytometeric analysis (reference value: 29.1 +/- 1.1%); type: functional
Summary of the method: (§1)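 Cells seeded at 3 × 10^4 per well and treated 24 h later with 1, 5 or 10 µM for 24 and 48 h. Adherent and floating cells were pooled, washed in PBS and fixed in 70% ethanol. They were then stained with propidium iodide 10 µg/mL plus RNase A 0.2 µg/mL. Flow cytometry counted 10000 events; each point was run in triplicate; significance was taken at p < 0.05.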

SW-620 [3] = experiment: Cell cycle arrest in human SW620 cells assessed as accumulation at subG1 phase at 1 uM after 48 hrs by propidium iodide staining based flow cytometeric analysis (reference value: 29.1 +/- 1.1%); type: functional
SW-620 [4] = experiment: Cell cycle arrest in human SW620 cells assessed as accumulation at subG1 phase at 5 uM after 24 hrs by propidium iodide staining based flow cytometeric analysis (reference value: 18 +/- 1%); type: functional; summary of the method: as §1
MIA PaCa-2 [5] = experiment: Cell cycle arrest in human MIAPaCa2 cells assessed as accumulation at G2/M phase at 10 uM after 24 hrs by propidium iodide staining based flow cytometeric analysis (reference value: 19.5 +/- 3.9%); type: functional
MIA PaCa-2 [6] = experiment: Cell cycle arrest in human MIAPaCa2 cells assessed as accumulation at S phase at 10 uM after 48 hrs by propidium iodide staining based flow cytometeric analysis (reference value: 20.5 +/- 0.2%); type: functional
MIA PaCa-2 [7] = experiment: Cell cycle arrest in human MIAPaCa2 cells assessed as accumulation at S phase at 5 uM after 48 hrs by propidium iodide staining based flow cytometeric analysis (reference value: 20.5 +/- 0.2%); type: functional
MIA PaCa-2 [8] = experiment: Cell cycle arrest in human MIAPaCa2 cells assessed as accumulation at S phase at 10 uM after 24 hrs by propidium iodide staining based flow cytometeric analysis (reference value: 29.2 +/- 4.2%); type: functional
MIA PaCa-2 [9] = experiment: Cell cycle arrest in human MIAPaCa2 cells assessed as accumulation at S phase at 1 uM after 24 hrs by propidium iodide staining based flow cytometeric analysis (reference value: 29.2 +/- 4.2%); type: functional
MIA PaCa-2 [10] = experiment: Cell cycle arrest in human MIAPaCa2 cells assessed as accumulation at G1 phase at 10 uM after 48 hrs by propidium iodide staining based flow cytometeric analysis (reference value: 65.2 +/- 1.9%); type: functional
MIA PaCa-2 [11] = experiment: Cell cycle arrest in human MIAPaCa2 cells assessed as accumulation at G1 phase at 5 uM after 48 hrs by propidium iodide staining based flow cytometeric analysis (reference value: 65.2 +/- 1.9%); type: functional
SW-620 [12] = experiment: Cell cycle arrest in human SW620 cells assessed as accumulation at G2/M phase at 10 uM after 24 hrs by propidium iodide staining based flow cytometeric analysis (reference value: 22.3 +/- 2.9%); type: functional
SW-620 [13] = experiment: Cell cycle arrest in human SW620 cells assessed as accumulation at S phase at 10 uM after 24 hrs by propidium iodide staining based flow cytometeric analysis (reference value: 48.4 +/- 1.4%); type: functional
SW-620 [14] = experiment: Cell cycle arrest in human SW620 cells assessed as accumulation at S phase at 5 uM after 24 hrs by propidium iodide staining based flow cytometeric analysis (reference value: 48.4 +/- 1.4%); type: functional
SW-620 [15] = experiment: Cell cycle arrest in human SW620 cells assessed as accumulation at G1 phase at 1 uM after 48 hrs by propidium iodide staining based flow cytometeric analysis (reference value: 52.7 +/- 0.9%); type: functional
MIA PaCa-2 [16] = experiment: Cell cycle arrest in human MIAPaCa2 cells assessed as accumulation at G1 phase at 10 uM after 24 hrs by propidium iodide staining based flow cytometeric analysis (reference value: 51.2 +/- 2.7%); type: functional
MIA PaCa-2 [17] = experiment: Cell cycle arrest in human MIAPaCa2 cells assessed as accumulation at G1 phase at 5 uM after 24 hrs by propidium iodide staining based flow cytometeric analysis (reference value: 51.2 +/- 2.7%); type: functional
MIA PaCa-2 [18] = experiment: Cell cycle arrest in human MIAPaCa2 cells assessed as accumulation at G1 phase at 1 uM after 24 hrs by propidium iodide staining based flow cytometeric analysis (reference value: 51.2 +/- 2.7%); type: functional
WI-38 [19] = experiment: Antiproliferative activity against human WI38 cells after 72 hrs by MTT assay; type: cell-based; details: Homo sapiens, WI-38, 72 h
Summary of the method: (§2)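 Monolayer cells in DMEM with 10% FBS, 2 mM L-glutamine, penicillin and streptomycin at 37 °C, 5% CO2. Seeded at 3000-6000 cells/well by doubling time on day 0. Five 10-fold dilutions (0.01–100 µM) were added and incubated 72 h. MTT read-out, converted to percentage growth. IC50 by linear regression between bracketing concentrations. Quadruplicate points, three independent experiments, ANOVA/Tukey p<0.05.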

HEp-2 [20] = experiment: Antiproliferative activity against human Hep2 cells after 72 hrs by MTT assay; type: functional, cell-based; details: Homo sapiens, HEp-2, 72 h; summary of the method: as §2
SK-BR-3 = experiment: Antiproliferative activity against human SKBR3 cells after 72 hrs by MTT assay; type: functional, cell-based; details: Homo sapiens, SK-BR-3, 72 h; summary of the method: as §2
SW-620 [21] = experiment: Antiproliferative activity against human SW620 cells at 0.1 to 10 uM after 72 hrs by MTT assay; type: functional, cell-based; summary of the method: as §2
HEp-2 [22] = experiment: Antiproliferative activity against human Hep2 cells at 0.1 to 10 uM after 72 hrs by MTT assay; type: functional, cell-based; summary of the method: as §2
WI-38 [23] = experiment: Cytostatic activity against human WI38 cells at 1 to 10 uM after 72 hrs by MTT assay; type: ADME, cell-based; details: wi-38, 72 h
Summary of the method: (§3)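 Monolayers in DMEM with 10% FBS, 2 mM L-glutamine, penicillin and streptomycin (37 °C, 5% CO2) were seeded at 3000–6000 cells/well on day 0. Five 10-fold dilutions (0.01–100 µM) were added, followed by 72-h incubation and MTT read-out. Absorbances were converted to percentage growth by the NIH formulae. Each point was run in quadruplicate in three experiments; ANOVA with Tukey test.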

MCF7 = experiment: Cytostatic activity against human MCF7 cells at 1 to 10 uM after 72 hrs by MTT assay; type: functional, cell-based; summary of the method: as §3
Nucleic Acid = experiment: Binding affinity to calf thymus DNA assessed as fluorescence quenching at compound to DNA ratio of < 0.1 by fluorimetric titrations; type: nucleic-acid assay; details: Bos taurus
Summary of the method: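 Fluorimetric titration: portions of ct-DNA (sonicated, filtered, concentration as phosphate) added to compound in cacodylate buffer pH 7.0, I = 0.05 mol dm^-3. Emission 350–600 nm, sample absorbance <0.05 at excitation, mostly DNA excess (r < 0.1). Ks and n = [bound compound]/[DNA phosphate] by non-linear least-squares Scatchard fitting.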

SW-620 [24] = experiment: Induction of apoptosis in human SW620 cells assessed as morphological changes after 24 to 48 hrs by microscopic analysis; type: functional, cell-based
Summary of the method: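 Cells were seeded at 3 × 10^4 per well and exposed 24 h later to 1, 5 or 10 µM for 24 and 48 h. Apoptotic morphology (cell shrinkage, chromatin condensation) was scored by inverted light microscopy at 200× magnification.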

IC50 (SK-BR-3): 2200 nM
Activity (Nucleic Acid): Active
SMILES: Cl.c1cnc2nc3ccc4ccc(C5=NCCN5)cc4n3c2c1
Activity (SW-620 [1]): 54.3%
Activity (SW-620 [2]): 47.6%
Activity (SW-620 [3]): 25.4%
Activity (SW-620 [4]): 24.4%
Activity (MIA PaCa-2 [5]): 18.3%
Activity (MIA PaCa-2 [6]): 56.9%
Activity (MIA PaCa-2 [7]): 36.8%
Activity (MIA PaCa-2 [8]): 29.3%
Activity (MIA PaCa-2 [9]): 37.4%
Activity (MIA PaCa-2 [10]): 26.1%
Activity (MIA PaCa-2 [11]): 42.4%
Activity (SW-620 [12]): 19.2%
Activity (SW-620 [13]): 47.3%
Activity (SW-620 [14]): 11.8%
Activity (SW-620 [15]): 35.1%
Activity (MIA PaCa-2 [16]): 52.4%
Activity (MIA PaCa-2 [17]): 22.4%
Activity (MIA PaCa-2 [18]): 41.6%
IC50 (WI-38 [19]): 1770 nM
IC50 (HEp-2 [20]): 270 nM
Activity (SW-620 [21]): Active
Activity (HEp-2 [22]): Active
Activity (WI-38 [23]): Toxic
Activity (MCF7): Active
Activity (SW-620 [24]): Dose-dependent effect
